From PubChem BioAssay
E coli WT exp: growth inhibitors of wild-type E. coli, primary screen, strain BW25113, expanded library, OD600; OD600 absorbance; growth inhibition, % at 100 µM; 0.15% of 98,000 active; AID 710, 2007;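 active = growth inhibition above about 50% at one test dose, limit read from the data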;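 note: growth measured after 20 h incubation at 37 °C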
CYP2C9 act: human CYP2C9 activators, primary screen, biochemical, luminescence | Cytochrome P450 2C9 (Homo sapiens), P11712 | recombinant CYP2C9, luciferin-H conversion; hits give high values; factor 1 = untreated enzyme, 0 = blocked | activation factor at 5 µM | 1.4% of 96,000 active | AID 1024, 2008;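 active = activation factor of 2 or more for CYP2C9 at a 5 µM dose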;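 note: 0 = sulfaphenazole-blocked wells and 1 = vehicle-only wells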
Target sequence (P11712 whole entry, looked up): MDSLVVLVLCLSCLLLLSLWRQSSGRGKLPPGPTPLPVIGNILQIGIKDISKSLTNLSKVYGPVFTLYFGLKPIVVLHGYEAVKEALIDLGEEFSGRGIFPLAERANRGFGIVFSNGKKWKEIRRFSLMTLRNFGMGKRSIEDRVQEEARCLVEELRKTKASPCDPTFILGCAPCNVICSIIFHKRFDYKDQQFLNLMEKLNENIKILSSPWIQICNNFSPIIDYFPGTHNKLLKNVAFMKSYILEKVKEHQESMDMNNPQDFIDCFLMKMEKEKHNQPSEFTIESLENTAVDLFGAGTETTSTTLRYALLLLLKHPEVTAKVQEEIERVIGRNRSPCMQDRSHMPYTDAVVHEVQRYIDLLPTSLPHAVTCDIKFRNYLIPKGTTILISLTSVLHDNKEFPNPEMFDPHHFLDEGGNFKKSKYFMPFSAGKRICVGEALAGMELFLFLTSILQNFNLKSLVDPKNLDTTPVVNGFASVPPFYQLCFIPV
Ecoli tolC: growth inhibitors of E. coli tolC mutant, primary screen, strain BW25113 ΔtolC::kan, 384-well; OD615; growth inhibition, % at 10 µM (by protocol); 2.2% of 65,000 active; AID 573, 2007;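 active = growth inhibition at or above a cutoff equal to the mean over every tested compound plus 3 SD, cut at about 60% in these data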;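 note: growth measured after 20 h incubation at 37 °C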
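Test system: tolC-deleted E. coli BW25113 | Medium: LB with kanamycin 50 µg/mL | Compound dosing: Single concentration, 10 µM final per compound | Schedule: 37 °C, 20 h exposure | Measured by: OD at 615 nm | Evaluation: Percent growth inhibition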
CYP2C19 activ: human CYP2C19 activators, primary screen, biochemical, luminescence; activation factor at 5 µM; Cytochrome P450 2C19 (Homo sapiens), P33261; 96,000 tested, under 10 active; recombinant CYP2C19, luciferin-H EGE luminescence; hits give high values; 0 = fully inhibited enzyme, 1 = untreated enzyme;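 active = activation factor of at least 2 at 5 µM in the primary screen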;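 note: 0 = wells with 2.5 mM tranylcypromine and 1 = vehicle-only wells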
CYP2C9 inhib: blockers of cytochrome P450 2C9 activity – biochemical, luminescence, ADME assay, primary screen. 20% of 96,000 active. inhibition, % at 5 µM. CYP2C9 Supersomes, luciferin-H conversion. P11712;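 active = blocking of liver enzyme CYP2C9 beyond about 50% at 5 µM, limit read from the data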
CYP2C19 inhib: blockers of cytochrome P450 2C19 activity – biochemical, luminescence, ADME assay, primary screen. 21% of 96,000 active. inhibition, % at 5 µM. P33261. CYP2C19 Supersomes, luciferin-H EGE luminescence, 30 min;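 active = CYP2C19 inhibition above a set limit at 5 µM in the primary screen, cut at about 50% in these data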;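 note: plate controls were negative control wells for no effect and 2.5 mM tranylcypromine positive control for full effect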
Active calls of the source: *. Sampled rows, rich in hits. Any-hit rate of the full collection: about 29%.

How did Cc1ccccc1-c1nc(CS(=O)(=O)CC(=O)N2CCc3ccccc32)c(C)o1 do in these assays?
E coli WT exp: -9; Ecoli tolC: 6

Results for COC(=O)c1ccc(NS(=O)(=O)c2ccc(SC)cc2)cc1 ?
E coli WT exp: 1; CYP2C9 act: 0.9; Ecoli tolC: 21; CYP2C19 activ: 1.1; CYP2C9 inhib: 7; CYP2C19 inhib: -14

How did CCC(Oc1nc2ccccc2nc1-c1ccccc1NC(C)=O)C(=O)c1ccccc1 (stereo unspecified) do in these assays?
E coli WT exp: -11; CYP2C9 act: 0.5; CYP2C19 activ: 1; CYP2C9 inhib: 53*; CYP2C19 inhib: -4

How did CCCn1nc(NC(=O)CC(C)C)c2cc3ccccc3nc21 do in these assays?
E coli WT exp: -1; CYP2C9 act: 0.7; Ecoli tolC: 0; CYP2C19 activ: 0.9; CYP2C9 inhib: 28; CYP2C19 inhib: 12

What do the screens show for `Cc1ccc(O)c(-c2cc(-c3ccccc3C)[nH]n2)c1`?
E coli WT exp: 14; CYP2C9 act: 0; Ecoli tolC: 100*; CYP2C19 activ: 0.2; CYP2C9 inhib: 98*; CYP2C19 inhib: 82*

Results for O=C(Nc1nc(-c2cccs2)cs1)c1cccc(S(=O)(=O)N2CCCCCC2)c1 ?
E coli WT exp: -16; CYP2C9 act: 0.1; Ecoli tolC: 44; CYP2C19 activ: 0.3; CYP2C9 inhib: 94*; CYP2C19 inhib: 72*

Results for O=C(NCC1CCCO1)c1ccc2c(=O)n(Cc3ccco3)c(SCC(=O)N3CCCC3)nc2c1 (stereo unspecified) ?
E coli WT exp: -12; CYP2C9 act: 0.5; CYP2C19 activ: 1; CYP2C9 inhib: 49; CYP2C19 inhib: 2

Results for CCCCC(C(=O)NC1CCCC1)N(Cc1ccco1)C(=O)Cn1nnc(-c2ccc(F)cc2)n1 (stereo unspecified) ?
E coli WT exp: -21; CYP2C9 act: 0.1; CYP2C19 activ: 0.1; CYP2C9 inhib: 92*; CYP2C19 inhib: 92*

What do the screens show for `COc1ccccc1-c1cc(C(=O)NCc2ccccc2)no1`?
E coli WT exp: -10; CYP2C9 act: 2.8*; Ecoli tolC: 80*; CYP2C19 activ: 0.6; CYP2C9 inhib: -177; CYP2C19 inhib: 38

What do the screens show for `O=C(C1CCC(C(=O)N2CCCCC2)CC1)N1CCCCC1` (stereo unspecified)?
E coli WT exp: 3; CYP2C9 act: 1.2; Ecoli tolC: -2; CYP2C19 activ: 0.9; CYP2C9 inhib: -17; CYP2C19 inhib: 9

How did C=CCOC(=O)CSCC(NC(=O)OC(C)(C)C)C(=O)OCC (stereo unspecified) do in these assays?
E coli WT exp: 8; CYP2C9 act: 0.5; CYP2C19 activ: 0.4; CYP2C9 inhib: 45; CYP2C19 inhib: 58*

Results for CCOC(=O)C1CCCN(C(=O)Cc2c(F)cccc2Cl)C1 (stereo unspecified) ?
E coli WT exp: -5; CYP2C9 act: 0.6; Ecoli tolC: 3; CYP2C19 activ: 0.3; CYP2C9 inhib: 43; CYP2C19 inhib: 67*

How did COCCn1c(C)cc2c(c1=O)C(c1ccccc1F)C(C#N)=C(N)O2 (stereo unspecified) do in these assays?
E coli WT exp: -4; CYP2C9 act: 0.9; Ecoli tolC: -10; CYP2C19 activ: 1; CYP2C9 inhib: 10; CYP2C19 inhib: 1

What do the screens show for `CCOC(=O)Cn1c(=O)c(-c2ccccc2NC)nc2ccccc21`?
E coli WT exp: -12; CYP2C9 act: 1.2; CYP2C19 activ: 0.9; CYP2C9 inhib: -16; CYP2C19 inhib: 10

Results for Cc1ccc(-c2cc(C(=O)n3cnc4ccccc43)c3ccccc3n2)cc1C ?
E coli WT exp: -17; CYP2C9 act: 0.1; CYP2C19 activ: 0.7; CYP2C9 inhib: 88*; CYP2C19 inhib: 33

Results for N#Cc1c(-c2ccco2)nc(SCC(=O)Nc2ccc(S(N)(=O)=O)cc2)[nH]c1=O ?
E coli WT exp: -5; CYP2C9 act: 0.5; CYP2C19 activ: 1.1; CYP2C9 inhib: 50*; CYP2C19 inhib: -9

What do the screens show for `CCOc1ccccc1NC(=O)NC1CCN(CC(=O)Nc2ccc3c(c2)OCCO3)CC1`?
E coli WT exp: 10; CYP2C9 act: 0.6; Ecoli tolC: 3; CYP2C19 activ: 0.4; CYP2C9 inhib: 36; CYP2C19 inhib: 59*

Results for COc1ccc(-c2nc(CCNC(=O)c3cccs3)cs2)cc1 ?
E coli WT exp: 6; CYP2C9 act: 0.2; CYP2C19 activ: 0.6; CYP2C9 inhib: 76*; CYP2C19 inhib: 40

What do the screens show for `C=CCn1c(SCC(=O)c2ccc(Cl)s2)nc2ccccc2c1=O`?
E coli WT exp: -2; CYP2C9 act: 0.6; CYP2C19 activ: 0.7; CYP2C9 inhib: 35; CYP2C19 inhib: 27

How did Cn1nc(-c2ccccc2)c(-c2nc(-c3ccccc3Cl)no2)c1Cl do in these assays?
E coli WT exp: -8; CYP2C9 act: 0.6; CYP2C19 activ: 0.8; CYP2C9 inhib: 42; CYP2C19 inhib: 19

How did O=C(OC1CCCCC1=O)c1cc(=O)c2ccccc2o1 (stereo unspecified) do in these assays?
E coli WT exp: 10; CYP2C9 act: 1.2; Ecoli tolC: -13; CYP2C19 activ: 1; CYP2C9 inhib: -24; CYP2C19 inhib: 2

How did O=C(Nc1ccc(Cl)cc1)NC1CCCC1Cc1ccco1 (stereo unspecified) do in these assays?
E coli WT exp: 23; CYP2C9 act: 0.3; Ecoli tolC: 100*; CYP2C19 activ: 0.6; CYP2C9 inhib: 65*; CYP2C19 inhib: 38

Results for O=S(=O)(NCc1ccc(Cl)cc1)c1cnc[nH]1 ?
E coli WT exp: 11; CYP2C9 act: 0; Ecoli tolC: -16; CYP2C19 activ: 0.2; CYP2C9 inhib: 95*; CYP2C19 inhib: 78*

What do the screens show for `CCOC(=O)c1[nH]c(C)c(C(=O)OCCN2C(=O)c3ccccc3C2=O)c1C`?
E coli WT exp: -3; CYP2C9 act: 0.2; Ecoli tolC: 13; CYP2C19 activ: 0.3; CYP2C9 inhib: 85*; CYP2C19 inhib: 67*

What do the screens show for `COc1ccc(C(=O)NCCc2nnc(SCC(=O)Nc3ccccc3C(C)C)n2C)cc1`?
E coli WT exp: 3; CYP2C9 act: 0.7; CYP2C19 activ: 0.6; CYP2C9 inhib: 30; CYP2C19 inhib: 44

How did CCCC12CN3CC(C)(CN(C1)C3c1ccc(OC(C)C)cc1)C2=O (stereo unspecified) do in these assays?
E coli WT exp: -6; CYP2C9 act: 0.8; Ecoli tolC: 20; CYP2C19 activ: 1; CYP2C9 inhib: 16; CYP2C19 inhib: 2

What do the screens show for `Cn1c(=O)c2cc(S(=O)(=O)N3CCC(c4ccccc4)CC3)ccc2n(C)c1=O`?
E coli WT exp: -7; CYP2C9 act: 0.3; Ecoli tolC: -3; CYP2C19 activ: 0.8; CYP2C9 inhib: 68*; CYP2C19 inhib: 20

How did Cn1c(Sc2ccccc2Cl)c(C=O)c2ccccc21 do in these assays?
E coli WT exp: -8; CYP2C9 act: 0.6; CYP2C19 activ: 0.6; CYP2C9 inhib: 36; CYP2C19 inhib: 40

How did CC(NC(=O)c1cccc(C(F)(F)F)c1)C1CCCO1 (stereo unspecified) do in these assays?
E coli WT exp: 1; CYP2C9 act: 0.9; Ecoli tolC: -5; CYP2C19 activ: 0.7; CYP2C9 inhib: 12; CYP2C19 inhib: 29
